Activity calls are given as the source filed them. No cut-off for these calls is given here.

The species entered for series [1] is Rattus norvegicus. The series can be described thus: Phototoxicity against rat RGK1 cells assessed as reduction in cell survival at 0.2 to 1 uM pretreated for 24 hrs followed by 16 J/cm2 irradiation with halogen lamp measured after 24 hrs by CCK8 assay. The series is classed as functional, cell-based. The method in brief: (§1)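 HeLa, U251 (DMEM, 10% FCS) or RGK cells plated 5×10^3/well and grown 24 h. Conjugate added at 0.1–1 µM (final 1% DMSO) for 24 h. Cells PBS-washed twice, given fresh medium and irradiated with a 100 W halogen lamp (water jacket, λ >500 nm) to 16 J cm⁻². WST-8 absorbance read at 450 nm 24 h later; survival normalized to untreated wells. EC50 for 50% cell death. Mean ± SD of six replicates.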
On the technique in general: Tetrazolium dyes change colour on reduction, which living cells bring about.

Series [2] can be described thus: n-Octanol/water partition co-efficient, log P of the compound by RP-TLC method. In kind it is physicochemical. The method in brief:
(§2)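 Log P (n-octanol/water partition) determined by reverse-phase thin-layer chromatography.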

Series [3] can be described thus: Dark toxicity in human HeLa cells assessed as reduction in cell survival at 1 uM measured after 24 hrs by CCK8 assay. In kind it is cell-based. The method in brief: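 HeLa cells seeded 5×10^3/well, grown 24 h (37°C, 5% CO2), then given conjugate at 1.0 μM (final 1% DMSO) for 24 h. Washed twice with PBS, fresh medium added, kept without light (0 J cm⁻²). WST-8 (CCK-8) read at 450 nm 24 h later. Survival normalized to untreated wells; mean ± SD of six replicates.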

Series [4] concerns U-251. The series can be described thus: Phototoxicity against human U251 cells assessed as reduction in cell survival at 0.2 to 1 uM pretreated for 24 hrs followed by 16 J/cm2 irradiation with halogen lamp measured after 24 hrs by CCK8 assay. The series is classed as functional, cell-based. The method in brief:
as §1

The subject of series [5] is HeLa. The series can be described thus: Phototoxicity against human HeLa cells assessed as reduction in cell survival up to 1 uM pretreated for 24 hrs followed by 16 J/cm2 irradiation with halogen lamp measured after 24 hrs by CCK8 assay. The series is classed as functional, cell-based. The method in brief:
as §1

Series [6] can be described thus: Drug uptake in rat RGK1 cells at 2.5 uM measured after 8 to 24 hrs in presence of GLUT1 inhibitor cytochalasin B by fluorescence assay. The series is classed as ADME, cell-based. The method in brief:
(§3)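 RGK cells (MNNG-induced mutant of rat RGM gastric mucosal line; DMEM/F12 1:1, 10% FCS, antibiotic-antimycotic) plated 2.5×10^6/well for 24 h. Pre-incubated 2 h with or without cytochalasin B (50 µM final), then given 2.5 µM compound in medium with 1% DMSO for 8 or 24 h. PBS-washed twice, lysed in DMSO. Fluorescence read at ex 430/em 650 nm and quantified against per-compound DMSO calibration. Mean ± SD of three replicates.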

Series [7] in a line: Drug uptake in rat RGK1 cells at 2.5 uM measured after 8 to 24 hrs by fluorescence assay. In kind it is ADME, cell-based. The method in brief:
as §3

The nature of series [8]: Lipophilicity, log P of the compound. The series is classed as physicochemical. The note with it: octanol/water. The method in brief: as §2

Take `OC[C@H]1OC(O)[C@H](O)[C@@H](O)[C@@H]1Sc1c(F)c(F)c(-c2c3nc(c(-c4c(F)c(F)c(F)c(F)c4F)c4ccc([nH]4)c(-c4c(F)c(F)c(F)c(F)c4F)c4nc(c(-c5c(F)c(F)c(F)c(F)c5F)c5ccc2[nH]5)C=C4)C=C3)c(F)c1F` (stereo partly specified): the result in series [1], in series [4] and in series [5] was Active. Moreover, in series [2], the logP (commonly a log measure of how a compound divides between an organic and an aqueous phase) worked out at 6.3. Also, in series [3], the Activity entry is “Non-Toxic”. Also, the figures for the Drug uptake result in series [6] and in series [7] were “Not Active” and “Active”, respectively.

Turning to `OC[C@H]1OC(O)[C@H](O)[C@@H](Sc2c(F)c(F)c(-c3c4nc(c(-c5c(F)c(F)c(F)c(F)c5F)c5ccc([nH]5)c(-c5c(F)c(F)c(F)c(F)c5F)c5nc(c(-c6c(F)c(F)c(F)c(F)c6F)c6ccc3[nH]6)C=C5)C=C4)c(F)c2F)[C@@H]1O` (stereo partly specified), the outcome in series [1], in series [4] and in series [5] was Active. This compound also had a logP in series [2] of 6.21. In series [3], the Activity result was “Non-Toxic”. The Drug uptake entry in series [6] is reported as “Not Active”; in series [7], “Active”.

For the compound `OCCOc1c(F)c(F)c(-c2c3nc(c(-c4c(F)c(F)c(OCCO)c(F)c4F)c4ccc([nH]4)c(-c4c(F)c(F)c(OCCO)c(F)c4F)c4nc(c(-c5c(F)c(F)c(F)c(F)c5F)c5ccc2[nH]5)C=C4)C=C3)c(F)c1F`, the logP in series [8] worked out at 5.4.

`OCCOc1c(F)c(F)c(-c2c3nc(c(-c4c(F)c(F)c(OCCO)c(F)c4F)c4ccc([nH]4)c(-c4c(F)c(F)c(F)c(F)c4F)c4nc(c(-c5c(F)c(F)c(F)c(F)c5F)c5ccc2[nH]5)C=C4)C=C3)c(F)c1F` registered a logP in series [8] of 6.5.

`OC[C@H]1OC(Sc2c(F)c(F)c(-c3c4nc(c(-c5c(F)c(F)c(F)c(F)c5F)c5ccc([nH]5)c(-c5c(F)c(F)c(F)c(F)c5F)c5nc(c(-c6c(F)c(F)c(F)c(F)c6F)c6ccc3[nH]6)C=C5)C=C4)c(F)c2F)[C@H](O)[C@@H](O)[C@@H]1O` (stereo partly specified): the outcome in series [1], in series [4] and in series [5] was Active. The compound also yielded a logP in series [2] of 6.05. Besides, the Activity result in series [3] is “Non-Toxic”. Further, the Drug uptake result in series [7] is “Active”.

In series [8], `OCCOc1c(F)c(F)c(-c2c3nc(c(-c4c(F)c(F)c(F)c(F)c4F)c4ccc([nH]4)c(-c4c(F)c(F)c(OCCO)c(F)c4F)c4nc(c(-c5c(F)c(F)c(F)c(F)c5F)c5ccc2[nH]5)C=C4)C=C3)c(F)c1F` gave a logP of 6.5.

In the case of `OC[C@H]1OC(O)[C@H](Sc2c(F)c(F)c(-c3c4nc(c(-c5c(F)c(F)c(F)c(F)c5F)c5ccc([nH]5)c(-c5c(F)c(F)c(F)c(F)c5F)c5nc(c(-c6c(F)c(F)c(F)c(F)c6F)c6ccc3[nH]6)C=C5)C=C4)c(F)c2F)[C@@H](O)[C@@H]1O` (stereo partly specified), the outcome in series [1], in series [4] and in series [5] was inactive. The same compound registered a lipophilicity (logP) in series [2] of 6.87. Also, in series [3], the Activity result is reported as “Non-Toxic”. Besides, the figures for the Drug uptake result in series [6] and in series [7] were “Not Active” and “Active”, respectively.

For `OC1O[C@H](CSc2c(F)c(F)c(-c3c4nc(c(-c5c(F)c(F)c(F)c(F)c5F)c5ccc([nH]5)c(-c5c(F)c(F)c(F)c(F)c5F)c5nc(c(-c6c(F)c(F)c(F)c(F)c6F)c6ccc3[nH]6)C=C5)C=C4)c(F)c2F)[C@@H](O)[C@H](O)[C@H]1O` (stereo partly specified), the outcome in series [1], in series [4] and in series [5] was Active. Moreover, the logP in series [2] stood at 6.5. Besides, in series [3], the Activity result is “Non-Toxic”. For the same compound, in series [7], the Drug uptake result was “Active”.

These data come from ChEMBL document CHEMBL4219108, “Synthesis, photophysical properties, and photodynamic activity of positional isomers of TFPP-glucose conjugates” (Bioorg Med Chem, 2018).
